High-throughput results as filed in PubChem.
Arr AP2 block: human beta-arrestin and AP2 interaction inhibition; hit rate 0.31% among 340,000; inhibition, % at 10 µM; FITC-arrestin peptide / GST-AP2 beads, flow cytometry; AP2 beta2 appendage carries R879A mutation;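 active = inhibition above a set limit, near 3 SD of compounds lacking own fluorescence, cut at about 54% in these data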;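 also: plate controls were DMSO wells for no effect and 5 µM unlabelled arrestin peptide for full effect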
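Measured by: flow cytometry, FL1 (488/535 nm); Material: AP2 appendage R879A on GSH beads; Evaluation: percent response; Timing: pre-incubation 12 min, peptide binding 1 h, room temperature; Also added: 50 nM FITC-arrestin peptide; Medium: PBS with 0.05% Tween 20 and 0.1% BSA.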
PLC-gamma1 inh: inhibitors of human phospholipase C gamma1 | inhibition, % at 12.2 µM | purified PLC-gamma1, fluorogenic substrate, fluorescence | P19174 | hit rate 0.84% among 370,000 | AID 720700; in the data active = inhibition above about 9.5%
NTR1 agonist: activates human neurotensin receptor 1; activation, % at 20 µM; hit rate 0.17% among 330,000; P30989; AID 493036; NTR1-U2OS beta-arrestin-GFP spot imaging, agonist mode;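 active = activation at or above 40% of the spot to cytoplasm intensity ratio, with at least 20 cells analyzed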;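 also: 0% = DMSO without peptide and 100% = 100 nM NTR1 peptide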
Target sequence (P30989 whole entry, looked up): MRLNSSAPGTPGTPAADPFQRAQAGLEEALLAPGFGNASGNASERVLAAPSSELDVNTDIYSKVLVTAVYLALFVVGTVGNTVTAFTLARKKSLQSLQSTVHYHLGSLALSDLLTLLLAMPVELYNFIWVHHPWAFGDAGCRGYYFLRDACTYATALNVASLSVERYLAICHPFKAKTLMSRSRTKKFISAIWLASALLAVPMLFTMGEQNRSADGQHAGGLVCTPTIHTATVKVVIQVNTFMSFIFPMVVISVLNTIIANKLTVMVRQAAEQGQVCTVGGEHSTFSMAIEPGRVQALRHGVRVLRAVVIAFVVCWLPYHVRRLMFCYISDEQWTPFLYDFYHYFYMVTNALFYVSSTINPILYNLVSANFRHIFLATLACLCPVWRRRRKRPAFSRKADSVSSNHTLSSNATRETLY
PLC-beta3 inh: inhibitors of human phospholipase C beta3; inhibition, % at 12.2 µM; Purified PLC-beta3, fluorogenic substrate, fluorescence; Q01970; AID 720704; hit rate 0.18% among 370,000; in the data active = inhibition above about 11%;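 also: 0% = median of compound wells on plate and 100% = full blocker control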
The depositor's hits bear a star; . = no result shown; ! = repeats disagree. The list is not random: actives were taken first. Their share in the collection is about 1.3%.

SMILES	Arr AP2 block	PLC-gamma1 inh	NTR1 agonist	PLC-beta3 inh
CCOC(=O)C(C(C)=O)c1nc(C)nc2c1nnn2Cc1ccccc1Cl (stereo not drawn)	11	13*	.	2
CCC(=O)NC(=S)Nc1cccc(Cl)c1N1CCCCC1	30	1	50*	0
CC1(c2cccc(Br)c2)NC(=O)N(CC(=O)Nc2cccnc2Cl)C1=O (stereo not drawn)	-12	10*	2	-1
COC(=O)c1cc(-c2ccccc2OC)c(=O)n2c1CCC2	.	-2	.	0
COC(C/C=C\[C@H](O)[C@@H](C)OCc1ccccc1)OC	2	3	-4	12*
COc1ccc(CCN2CC(=O)N3CCc4ccc(N5CCOCC5)cc4C3CC2=O)cc1OC (stereo not drawn)	.	4	.	0
CC1CN(S(=O)(=O)c2ccc(Cl)c(C(F)(F)F)c2)CC(C)O1 (stereo not drawn)	70*	-4	-2	3
COC(=O)C1CN(Cc2cn(Cc3ccc(C)cc3)nn2)CCS(=O)(=O)N1Cc1ccc(F)cc1 (stereo not drawn)	.	1	.	1
C1CSC2(N1)C1CC3CC(C1)CC2C3 (stereo not drawn)	3	1	0	12*
CCc1nnc(NC(=O)C2CCCN(c3nc4ccccc4s3)C2)s1 (stereo not drawn)	-5	11*	4	-88
COc1ccc(Cn2ccc3ccc(-c4ccc5ccn(Cc6ccccc6F)c5c4)cc32)cc1	.	-91	.	-124
CCOc1cc(N2CCOCC2)c(OCC)cc1NC(=O)CN1CCc2ccccc2C1	-2	8	1	11*
COCCSc1ccccc1C(=O)Nc1ccncc1	30	-1	-1	1
O=C(C[C@@H]1C[C@@H]2c3cc(NS(=O)(=O)c4ccc(F)cc4)ccc3O[C@@H]2[C@H](CO)O1)NCc1ccc(Oc2ccccc2)cc1	.	9.6*	.	-3
Cc1ccc([N+](=O)[O-])cc1N(CC(=O)Nc1ccc(S(=O)(=O)Nc2cccc(C(F)(F)F)c2)cc1)S(C)(=O)=O	11	9.9*	26	2
Brc1ccc(C2Nc3cccc4cccc(c34)N2)o1	54*	.	1	.
O=C(N[C@@H](Cc1cccnc1)C(=O)N1CCC[C@H]1C(=O)NC1CCCC1)c1ccc(Cl)c(Cl)c1	.	2	.	1
CC(C)[C@H]1/C(=C/C2CC2)N2C(=O)C[C@H](c3cccc(C(F)(F)F)c3)N=C2N1Cc1ccc2c(c1)OCO2	.	-1	.	1
CCN(CC)S(=O)(=O)c1cccc(NC(=O)Nc2cccc(C(F)(F)F)c2)c1	-12	2	41*	2
CCOc1ccc(OCCC(=O)N2CCN(S(=O)(=O)c3ccc(OCC)cc3)CC2)cc1	21	-2	3	-1
O=C(NCc1ccc(F)cc1)Nc1nnc([C@@H]2C[C@H](O)[C@@H](CO)O2)s1	.	-2	.	1
CCC[C@H]1[C@@H](NC(=O)c2cccc(C)c2)CC[C@@]23CCCN2C(=O)CCC[C@@H]13	.	3	.	0
CC(C)c1nn2c(N)c(/C=C3\C=Nc4ccccc43)c(=O)nc2s1	0	-9	3	-14
COc1ccc(OC)c(NC(=O)CSc2nnc(-c3ccco3)n2-c2ccccc2)c1	-14	1	0	3
COc1ccc(NC(=O)C2CCCN(S(=O)(=O)c3ccccc3)C2)c(OC)c1 (stereo not drawn)	-6	12*	0	-2
SMILES	Arr AP2 block	PLC-gamma1 inh	NTR1 agonist	PLC-beta3 inh
CC1CCN(C2=NC(=O)N(c3ccc(Br)cc3)C(=O)C2)CC1	.	-5	.	-4
Cc1ccc(OCCOc2c(Cl)cc(Cl)cc2Cl)c([N+](=O)[O-])n1	.	0	.	1
CC(=O)Nc1c(O)nc(SCC(=O)Nc2c(C)cccc2C)[nH]c1=O	-2	12*	2	12*
CC(=O)c1c(C)oc2ccc(NS(=O)(=O)c3ccc(O)c(C(=O)O)c3)cc12	14	11*	-1	4
C[C@@H]1COc2cc(N3CCN(Cc4ccccc4F)CC3)ccc2S(=O)(=O)N1	.	9.8*	.	5
CCCCOCCCNC(=O)C[C@H]1C[C@@]2(C(=O)OC)C(=C[C@H](C(C)C)O[C@@H]2C2CC2)N(CCC2=CCCCC2)C1=O	.	7	.	3
CCCCCCCCN1C(=O)[C@@H](CC(=O)NCC2CCCCC2)C[C@@]2(C(=O)OC)C1=C[C@H](C(C)C)O[C@@H]2C1CC1	.	3	.	6
COCCN1Cc2cc(C(=O)OC)c3c(c2C1=O)c1cc(OC)ccc1n3S(=O)(=O)c1ccc(F)cc1	.	-50	.	-64
O=C(NCc1cccnc1)/C(=C\c1ccc(-c2cccc(Cl)c2)o1)S(=O)(=O)c1ccccc1	23	1	.	4
Cc1ccccc1Cn1cc(COC(=O)NCCc2ccccc2)nn1	.	-3	.	-6
O=C(NCc1cccnc1)/C(=C/c1ccc(-c2cccc(Cl)c2)o1)S(=O)(=O)c1ccccc1	14	4	42*	0
Cc1ccc(NC2CCCN(C(=O)CCN3CCCCO3)C2)cc1C (stereo not drawn)	-10	12*	0	3
COc1ccc(S(=O)(=O)N(C)C[C@H]2Oc3c(NC(=O)C4CCCCC4)cccc3C(=O)N([C@H](C)CO)C[C@@H]2C)cc1	-2	9.6*	2	-1
C[C@H]1[C@@H](NC(=O)C2CCC2)CC[C@@]23CCCN2C(=O)CCC[C@@H]13	.	1	.	1
O=C(CSc1nnc(COc2ccccc2)n1-c1ccc(Cl)cc1)Nc1ccccc1-c1ccccc1	.	7	.	8
Cc1ccc(Cn2cc(CN3[C@@H](CC(C)C)COc4cc(Br)ccc4S3(=O)=O)nn2)cc1	.	0	.	-1
NC(=O)c1ccc(N=C2C(=O)Nc3ccc([N+](=O)[O-])cc32)cc1	4	11*	-1	-4
COC(=O)[C@]12C[C@H](CC(=O)NCCC(C)C)C(=O)N(Cc3ccccc3)C1=C[C@H](C1CCCC1)O[C@@H]2C	.	0	.	2
CN1/C(=C/C=C/c2n(C)c3cc([N+](=O)[O-])c([N+](=O)[O-])cc3[n+]2C)C(C)(C)c2ccccc21	.	9.7*	.	13*
Cc1ccc(C(=O)/C=C\C(=O)c2ccc(C)cc2)cc1	1	3	.	-2
NNc1ccc([N+](=O)[O-])c2[nH][nH]c(=O)c12	.	23*	.	-5
COC(=O)CNC(=O)C1Cc2ccccc2CN1S(=O)(=O)c1ccc(F)cc1 (stereo not drawn)	-23	9.6*	0	-1
CSCCC(NS(=O)(=O)c1ccccc1F)C(=O)NCC(c1ccc(F)cc1)N1CCOCC1 (stereo not drawn)	-2	3	2	-3
CC1(C)N=C(N)N=C(N)N1c1ccc(CCCCc2ccccc2)cc1	.	11*	.	4
Cc1ccc(-n2c(SCC(=O)Nc3ccc(OCc4ccccc4)cc3)nnc2-c2ccccc2)cc1	.	0	.	0
O=[N+]([O-])c1ccc(N/N=C/c2ccc(O)c(O)c2O)c(S(=O)(=O)N2CCOCC2)c1	41	11*	1	0
C[C@H](CO)N1C[C@H](C)[C@@H](CN(C)CC2CCCCC2)Oc2c(NS(=O)(=O)c3ccccc3)cccc2C1=O	7	7	1	11*
CC(C)CN(C(=O)CCNC(=O)c1ccc([N+](=O)[O-])cc1)C1CCS(=O)(=O)C1 (stereo not drawn)	2	7	0	11*
CCC[C@@H](CN1CCC[C@H]1CN1C(N)=NC[C@H]1CC(C)C)N1C[C@@H](Cc2ccccc2)N(CCc2ccc(Cl)c(Cl)c2)C1=N	22	6	-2	12*
